This note sets out measurements from ChEMBL document CHEMBL1142164, “Activities of naphthylisoquinoline alkaloids and synthetic analogs against Leishmania major” (Antimicrob Agents Chemother, 2007).

For one data set, the system named is Leishmania major. The data set can be described thus: Cytotoxicity against cloned virulent Leishmania major promastigotes MHOM/IL/81/FE/BN1 after 48 hrs. Type of data set: organism-based. Put shortly:
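L. major promastigotes grown on blood agar at 26°C, 5% CO2, then washed in PBS and suspended at 1 × 10^8 cells/ml in complete Click RPMI 1640 (10% FCS, glutamine, HEPES pH 7.2, antibiotics, 2-mercaptoethanol), no phenol red. Exposed to increasing compound concentrations 24 h at 26°C, then Alamar Blue added. OD read 540/630 nm; 48 h OD versus untreated (100% growth) gave IC50 by linear interpolation. Duplicate wells, ≥2 experiments; DMSO ≤1% final.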

For data set [1], the species on record is Mus musculus. The data set can be described thus: Cytotoxicity against J774.1 macrophages after 48 hrs. Particulars: J774.1, 48 h. Put shortly:
(§1)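 J774.1 cells, BALB/c peritoneal exudate cells (erythrocytes lysed in 10 mM NH4Cl), or BMDC (day-10 nonadherent cells from GM-CSF 200 U/ml cultures) were plated at 2 × 10^6 cells/ml in complete RPMI without phenol red. Cells were exposed to increasing concentrations for 24 h at 37°C in 5% CO2, then Alamar Blue was added. IC50 was taken by linear interpolation from the 48 h OD. Duplicate wells, at least two experiments.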

The nature of data set [2]: Cytotoxicity index, IC50 for J774.1 macrophages over IC50 for Leishmania major promastigotes. As to conditions: mouse; for selectivity ratio: J774.1 macrophages, read-out: Ratio IC50. Put shortly:
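Index is J774.1 IC50 divided by promastigote IC50, with both assays run in parallel. Promastigotes were incubated 24 h at 26°C with rising concentrations, and J774.1 cells 24 h at 37°C. Alamar Blue was then added. OD at 540/630 nm was read, and IC50 was interpolated linearly from the 48 h readings, with drug-free wells set as 100% growth.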

The subject of another data set is NIH3T3. The data set can be described thus: Cytotoxicity against mouse embryo NIH3T3 cells by Alamar blue method. Type of data set: cell-based. Put shortly: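 NIH 3T3 fibroblasts were grown on gelatin and suspended at 2 × 10^6 cells/ml in DMEM. They were exposed to rising compound concentrations for 24 h at 37°C in 5% CO2, then Alamar Blue was added. IC50 was derived by linear interpolation of the 48 h OD. Duplicate wells per concentration; at least two experiments.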

The nature of data set [3]: Cytotoxicity against BALB/c mouse bone-marrow derived dendritic cells by Alamar blue method. It counts as cell-based. Particulars: Dendritic cell. The method in brief:
as §1
A general note: The colour change of resazurin is a common sign of viable cells or microbes.

The species entered for data set [4] is Mus musculus. The data set can be described thus: Cytotoxicity against BALB/c mouse peritoneal macrophages by Alamar blue method. Type of data set: functional. The method in brief: as §1

Each structure is given as a SMILES string. Bounds are passed on as bounds.

What is called IC50 is the concentration needed to halve the response being measured. A high value points to a need for much substance. As to `COc1cc(OC)c2c(C)[n+](-c3ccccc3)c(C)cc2c1.[O-][Cl+3]([O-])([O-])[O-]`, the IC50 in the data set on Leishmania major came to 26.6 µM; in the data set filed under Mus musculus [1] it was 39.2 µM. Besides, the selectivity ratio in data set [2] is 1.47.
Consider `COc1cc(OC)c2c(C)[n+](-c3ccccc3)c(C)cc2c1.[Cl-]`, for which the values for the IC50 with Leishmania major and in the data set listed under Mus musculus [1] were 47 µM and 43.7 µM, respectively. Moreover, the “Ratio IC50” value in data set [2] is reported as under 1.
For the compound `COc1cc(OC)c2c(C)[n+](-c3cccc4ccccc34)c(C)cc2c1.[O-][Cl+3]([O-])([O-])[O-]`, the half-inhibitory concentration (IC50) is 15 µM in the data set on NIH3T3; 2.91 µM in the data set on Leishmania major; 10.2 µM in the data set filed under Mus musculus [1]; 27.4 µM in data set [3]; 15.5 µM in the data set filed under Mus musculus [4]. Moreover, the selectivity ratio in data set [2] was 3.48.
`COc1cc2c(c(OC)c1)C(C)=[N+](c1ccc(OC)c3c(OC)cc(C)cc13)[C@@H](C)C2` [ANCISANCISTROCLADINIUM A]: the half-inhibitory concentration (IC50) in the data set on Leishmania major came out at 4.9 µM; in the data set filed under Mus musculus [1], 31.8 µM; in data set [3], 36 µM; in the data set listed under Mus musculus [4], 41.7 µM. In addition, the selectivity ratio in data set [2] is 6.48.
For the compound `COc1cc2c(c(OC)c1-c1c(C)cc3cccc(OC)c3c1O)C(C)=N[C@@H](C)C2` [ANCISTROCLADIDINE], the half-maximal inhibitory concentration (IC50) in the data set with Leishmania major and in the data set filed under Mus musculus [1] was over 100 µM throughout.
Consider `COc1cc2c(c(OC)c1)C(C)=[N+](c1ccc3cc(C)cc(OC)c3c1O)[C@@H](C)C2` [ANCISTROCLADINIUM B], for which the IC50 with NIH3T3 stood at 10.6 µM; in the data set with Leishmania major, 1.24 µM; in the data set listed under Mus musculus [1] it was 11.2 µM; in data set [3], 20.1 µM; in the data set filed under Mus musculus [4], 16.9 µM. In addition, the selectivity ratio in data set [2] worked out at 9.04.
In the case of `COc1cc(OC)c(-c2ccc(OC)c3c(OC)cc(C)cc23)c2c1C(C)=N[C@@H](C)C2` [ANCISTROEALAINE A], the IC50 with Leishmania major and in the data set listed under Mus musculus [1] was over 100 µM each time.
For the compound `COc1c2c(cc(O)c1-c1c(C)cc3cccc(OC)c3c1O)C[C@H](C)N=C2C` [ANCISTROHEYNINE B], the IC50 with Leishmania major worked out at 33 µM; in the data set filed under Mus musculus [1], 29.9 µM. For the same compound, the selectivity ratio in data set [2] was under 1.
Consider `COc1cc(CO)c(-c2ccc3c(c2O)[C@@H](C)N[C@H](C)C3)c2cccc(O)c12` [DIONCOPELTINE A], for which the IC50 in the data set with Leishmania major and in the data set listed under Mus musculus [1] was over 100 µM each time.
`COc1ccc(-c2ccc3cc(C)nc(C)c3c2O)c2cc(C)cc(OC)c12` [DIONCOPHYLLEINE D]: the concentration for half-maximal inhibition (IC50) in the data set on Leishmania major and in the data set filed under Mus musculus [1] was over 100 µM in each case.
With `COc1cccc2c(-c3ccc4c(c3O)[C@@H](C)N[C@H](C)C4)c(C)cc(OC)c12` [DIONCOPHYLLINE A], inhibition in the data set with Leishmania major was half-maximal at 47 µM (IC50).
Regarding `COc1cc(C)c(-c2ccc(O)c3c2C[C@@H](C)N[C@@H]3C)c2cccc(O)c12` [DIONCOPHYLLINE C], the IC50 is 36.5 µM with Leishmania major and 32.8 µM in the data set filed under Mus musculus [1]. In data set [2], the selectivity ratio is under 1.
In the data set with Leishmania major, `COc1cc(C)c(-c2ccc3cc(C)nc(C)c3c2O)c2cccc(O)c12` [ENT-DIONCOPHYLLEINE A] showed a concentration for half-maximal inhibition (IC50) of 32.3 µM.
